Data set [1] relates to Rattus norvegicus. The data set can be described thus: Acute toxicity in sc dosed albino rat. The data set is classed as organism-based. To be noted: in vivo. An outline of the steps:
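Male albino rats were injected with increasing doses of each agent. LD50 and LD90, the doses killing 50% and 90% of the animals, were calculated by a published method.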

The subject of data set [2] is Rattus norvegicus. The data set can be described thus: Inhibition of 5-alpha-reductase activity in sc dosed Sprague-Dawley rat assessed as effect on serum steroid level administered on postnatal third day measured after 7 weeks of age by radioimmunoassay. Format: functional. An outline of the steps:
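Male Sprague–Dawley rats, 12 per group, given compound sc in 5% Tween 80 in water from postnatal day 3 until 7 weeks of age. Vehicle-treated negative control; anastrozole as positive control. Serum testosterone and DHT measured by RIA after ether extraction, using specific antisera and tritiated tracer, 24 h at 4 °C. Levels read from a standard curve and compared with vehicle controls to give ED50.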

Data set [3] deals with Rattus norvegicus. The data set can be described thus: Inhibition of 5-alpha-reductase activity in sc dosed Sprague-Dawley rat assessed as effect on serum steroid level administered on postnatal third day measured after 7 weeks of age by radioimmunoassay relative to anastrozole. Format: functional.

Here are results for ten molecules from ChEMBL document CHEMBL1275277, “Synthesis of bioactive polyheterocyclic ring systems as 5α-reductase inhibitors” (Eur J Med Chem, 2010).

Each structure is given as a SMILES string.

The term LD50 denotes the dose expected to kill half of the subjects tested. What is called ED50 is the midpoint of the dose-response relation. In data set [1], `CCN1CC2=C(N=C3N(c4ccccc4)N=C(C(C)=O)N3C2c2ccc(C)cc2)/C(=C/c2ccc(C)cc2)C1` (configuration not stated) registered a 50% lethal dose (LD50) of 257.23 µg/kg and an LD90 of 419.23 µg/kg. Also, the ED50 in data set [2] worked out at 0.911 µg/kg. Moreover, the “fold change (FC)” value in data set [3] was determined as 1.196.
In data set [1], `CC(C)(C#N)c1cc(Cn2cncn2)cc(C(C)(C)C#N)c1` [ANASTROZOLE] displayed an LD50 of 2.415 µg/kg and an LD90 of 3.69 µg/kg. In data set [2], the ED50 came to 1.09 µg/kg.
`CCN1CC2=C(NC(=S)NC2c2ccc(C)cc2)/C(=C/c2ccc(C)cc2)C1` (configuration not stated): in data set [1], the LD50 came to 222.23 µg/kg and the LD90 turned out to be 434.76 µg/kg. Also, the ED50 in data set [2] came to 1.88 µg/kg. For the same molecule, in data set [3], the “fold change (FC)” value came out at 0.5798.
`CCOC(=O)C1=NN(c2ccc(Cl)cc2)C2=NC3=C(CN(CC)C/C3=C\c3ccc(C)cc3)C(c3ccc(C)cc3)N12` (configuration not stated): in data set [2], the ED50 stood at 0.441 µg/kg. Also, in data set [3], the “fold change (FC)” value amounted to 2.472.
In data set [1], `CCN1C/C(=C\c2ccc(C)cc2)c2nc3[nH]c(=S)[nH]c(=O)c3c(-c3ccc(C)cc3)c2C1` had an LD50 of 447.88 µg/kg and an LD90 of 937.34 µg/kg. Also, the ED50 in data set [2] stood at 0.795 µg/kg. Moreover, the “fold change (FC)” value in data set [3] is on record as 1.371.
The like results for `CCN1CC2=C(N=C3N(c4ccccc4)N=C(C(=O)Nc4ccccc4)N3C2c2ccc(C)cc2)/C(=C/c2ccc(C)cc2)C1` (configuration not stated) were, in that order, 6534.45 µg/kg, 1950.12 µg/kg, 0.432 µg/kg and 2.523.
In data set [1], `CCN1CC2=C(N=C3N(c4ccc(Cl)cc4)N=C(C(C)=O)N3C2c2ccc(C)cc2)/C(=C/c2ccc(C)cc2)C1` (configuration not stated) yielded an LD50 of 312.34 µg/kg and an LD90 of 735.34 µg/kg. Moreover, the ED50 in data set [2] came out at 0.856 µg/kg. In data set [3], the “fold change (FC)” value is given as 1.273.
In the case of `CCN1C/C(=C\c2ccc(C)cc2)c2nc3nc4n(c(=O)c3c(-c3ccc(C)cc3)c2C1)C(=O)CS4`, in data set [1], the LD50 was 516.56 µg/kg and the LD90 stood at 1148.5 µg/kg. Further, in data set [2], the ED50 stood at 0.766 µg/kg. The “fold change (FC)” value in data set [3] amounted to 1.423.
In the case of `CCN1CC2=C(N=C3N(c4ccc(C)cc4)N=C(C(=O)Nc4ccccc4)N3C2c2ccc(C)cc2)/C(=C/c2ccc(C)cc2)C1` (configuration not stated), in data set [1], the LD50 amounted to 236.28 µg/kg and the LD90 is 417.34 µg/kg. For the same molecule, the ED50 in data set [2] came to 0.925 µg/kg. Further, the “fold change (FC)” value in data set [3] was determined as 1.178.
Taken in the same sequence, the figures for `CCOC(=O)C1=NN(c2ccc(C)cc2)C2=NC3=C(CN(CC)C/C3=C\c3ccc(C)cc3)C(c3ccc(C)cc3)N12` (configuration not stated) were 224.33 µg/kg, 514.33 µg/kg, 1 µg/kg and 1.09.
